From ChEMBL document CHEMBL1124558, “Differential effects of a series of hydroxamic acid derivatives on 5-lipoxygenase and cyclooxygenase from neutrophils and 12-lipoxygenase from platelets and their in vivo effects on inflammation and anaphylaxis” (J Med Chem, 1989)
pIC50: −log10 of the molar value.

Key:
[1] = biological target: T1, Cyclooxygenase (Rattus norvegicus) (UniProt P35355+Q63921); assay: In vitro inhibitory activity against rat polymorphonuclear leukocyte Prostaglandin G/H synthase at 10 uM; type: protein assay
In short: (§1)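 Homogenate of glycogen-elicited rat peritoneal PMNs in 0.1 M Tris-HCl pH 8.2 with 10 μM NDGA, preincubated 5 min at 37 °C with compound (≤0.1% DMSO). [14C]arachidonic acid (8 μM) added with 4 mM glutathione and epinephrine; 10 min reaction. TxB2 and PGF2α separated by TLC and counted.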

[2] = test system: Mus musculus; assay: In vivo inhibition of mouse ear inflammation; type: functional; set-up: concentration or dose not given beside the values
In short: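 Compound or ethanol vehicle applied topically to one ear of male DBA/2J mice 60 min before arachidonic acid (2 mg/ear). […] Groups of 5 mice.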

[3] = test system: Cavia porcellus; assay: In vivo inhibitory activity against guinea pig systemic anaphylaxis when administered a compound dose (200 mg/kg) perorally; type: functional; conditions: po
In short: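 Male Hartley guinea pigs sensitised ip with ovalbumin (2.7 mg/kg) plus LPS adjuvant, then challenged 2 weeks later with 1% ovalbumin aerosol for 30 s. Pretreated with pyrilamine, indomethacin and propranolol 20 min before challenge. Compound given in PEG 400 1 h before challenge.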

[4] = biological target: T2, Polyunsaturated fatty acid 5-lipoxygenase (Rattus norvegicus) (UniProt P12527); assay: In vitro inhibitory activity against polymorphonuclear leukocyte 5-lipoxygenase in rat cell at 3 uM
T2 sequence (whole entry): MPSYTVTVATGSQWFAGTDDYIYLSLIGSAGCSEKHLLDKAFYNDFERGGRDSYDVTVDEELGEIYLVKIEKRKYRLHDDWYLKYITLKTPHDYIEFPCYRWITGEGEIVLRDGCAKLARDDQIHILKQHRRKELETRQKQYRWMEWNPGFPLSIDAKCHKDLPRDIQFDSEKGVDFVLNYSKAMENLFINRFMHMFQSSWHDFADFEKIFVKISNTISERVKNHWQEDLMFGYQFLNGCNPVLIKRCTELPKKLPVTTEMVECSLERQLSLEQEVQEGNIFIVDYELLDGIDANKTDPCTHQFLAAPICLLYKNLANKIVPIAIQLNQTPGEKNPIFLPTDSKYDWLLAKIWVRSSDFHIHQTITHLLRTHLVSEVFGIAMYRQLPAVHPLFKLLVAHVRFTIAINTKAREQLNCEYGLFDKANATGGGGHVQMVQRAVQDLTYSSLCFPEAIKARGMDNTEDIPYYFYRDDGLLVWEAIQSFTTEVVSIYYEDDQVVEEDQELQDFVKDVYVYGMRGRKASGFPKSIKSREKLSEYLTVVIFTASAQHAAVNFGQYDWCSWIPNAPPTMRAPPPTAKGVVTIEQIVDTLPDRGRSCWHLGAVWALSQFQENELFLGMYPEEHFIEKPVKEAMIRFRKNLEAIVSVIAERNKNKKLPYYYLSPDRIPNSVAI
In short: (§2)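 Intact glycogen-elicited peritoneal PMNs pooled from 4–5 Sprague-Dawley rats (250 g), preincubated 5 min at 30 °C with compound in DMSO (≤0.1% final) plus 1 μM indomethacin. Challenge with [14C]arachidonic acid (4 μM) and A23187 (0.8 μM) for 3 min. Extraction, TLC, 5-HETE by scintillation counting.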

[5] = biological target: T3, Polyunsaturated fatty acid 5-lipoxygenase (Homo sapiens) (UniProt P09917); assay: In vitro inhibitory activity against polymorphonuclear leukocyte 5-lipoxygenase in human cell at 1 uM
T3 sequence (whole entry): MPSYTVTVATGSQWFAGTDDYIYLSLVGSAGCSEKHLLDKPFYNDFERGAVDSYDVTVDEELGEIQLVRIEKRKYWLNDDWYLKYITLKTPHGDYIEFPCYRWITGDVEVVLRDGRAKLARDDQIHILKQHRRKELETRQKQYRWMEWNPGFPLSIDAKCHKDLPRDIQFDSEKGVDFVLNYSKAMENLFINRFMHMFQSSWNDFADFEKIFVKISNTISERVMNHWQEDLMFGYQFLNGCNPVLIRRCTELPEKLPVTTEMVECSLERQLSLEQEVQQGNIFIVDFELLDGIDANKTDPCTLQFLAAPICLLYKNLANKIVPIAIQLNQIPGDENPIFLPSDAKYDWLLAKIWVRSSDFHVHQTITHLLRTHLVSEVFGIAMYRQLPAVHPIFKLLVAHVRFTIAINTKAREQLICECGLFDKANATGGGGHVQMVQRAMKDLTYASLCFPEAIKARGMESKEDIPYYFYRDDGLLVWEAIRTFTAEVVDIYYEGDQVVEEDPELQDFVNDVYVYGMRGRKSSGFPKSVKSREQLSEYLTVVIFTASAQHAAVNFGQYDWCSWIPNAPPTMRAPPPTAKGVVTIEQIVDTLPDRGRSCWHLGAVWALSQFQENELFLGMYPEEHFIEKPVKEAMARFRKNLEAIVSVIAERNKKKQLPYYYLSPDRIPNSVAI
In short: (§3)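 PMNs from venous blood of healthy volunteers, isolated by dextran sedimentation and Percoll gradient (>90% pure) and held in Ca/Mg PBS with 1 mg/mL glucose and 1 μM indomethacin. Challenged with calcium ionophore and [14C]arachidonic acid for 3 min. 5-HETE measured by TLC and scintillation counting; IC50 read graphically.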

[6] = test system: 5-lipoxygenase (Cavia porcellus); assay: Inhibitory activity against polymorphonuclear leukocyte 5-lipoxygenase using guinea pig supernatant at 10 uM
[7] = biological target: T4, Arachidonate 12-lipoxygenase (Rattus norvegicus) (UniProt Q02759); assay: In vitro inhibitory activity against rat platelet 12-lipoxygenase at 10 uM
T4 sequence (whole entry): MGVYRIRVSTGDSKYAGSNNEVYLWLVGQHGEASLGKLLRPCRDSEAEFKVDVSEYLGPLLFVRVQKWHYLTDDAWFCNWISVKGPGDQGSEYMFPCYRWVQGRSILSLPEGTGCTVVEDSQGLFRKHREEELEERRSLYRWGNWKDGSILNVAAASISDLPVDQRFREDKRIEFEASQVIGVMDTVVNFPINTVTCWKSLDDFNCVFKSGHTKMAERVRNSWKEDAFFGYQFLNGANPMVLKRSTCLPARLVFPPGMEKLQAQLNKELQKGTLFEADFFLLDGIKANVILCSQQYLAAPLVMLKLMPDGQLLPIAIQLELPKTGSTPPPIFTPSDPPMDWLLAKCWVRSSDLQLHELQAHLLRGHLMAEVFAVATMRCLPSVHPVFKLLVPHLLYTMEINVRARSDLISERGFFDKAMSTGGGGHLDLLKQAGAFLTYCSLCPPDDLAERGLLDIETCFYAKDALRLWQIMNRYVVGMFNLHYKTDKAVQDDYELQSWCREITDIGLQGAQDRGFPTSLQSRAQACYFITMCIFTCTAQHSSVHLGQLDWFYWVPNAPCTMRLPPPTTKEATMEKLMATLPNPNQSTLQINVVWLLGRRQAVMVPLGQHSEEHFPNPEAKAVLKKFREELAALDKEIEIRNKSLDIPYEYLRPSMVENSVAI
In short: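 Cell-free cytosolic 12-lipoxygenase from Sprague-Dawley rat platelets (0.4 mg/mL), preincubated 5 min at 30 °C with compound in DMSO (≤0.1% final), 25 mM Tris pH 7.4, 1 μM indomethacin, 100 μM glutathione; reaction started with 6 μM [14C]arachidonic acid and quenched with citric acid/NDGA after 3 min. 12-HETE isolated by TLC and counted by scintillation; % inhibition, duplicate.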

[8] = biological target: T3, Polyunsaturated fatty acid 5-lipoxygenase (Homo sapiens); assay: In vitro inhibitory activity against polymorphonuclear leukocyte 5-lipoxygenase in human cell at 10 uM
In short: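 Human PMNs from venous blood of a healthy volunteer (EDTA) were purified by dextran sedimentation, a Percoll gradient and NH4Cl red-cell lysis (>90% pure). They were held in Ca/Mg PBS with 1 mg/mL glucose and 1 μM indomethacin, then challenged with A23187 (0.8 μM) and [14C]arachidonic acid (4 μM) for 3 min. 5-HETE was measured by TLC and scintillation counting.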

[9] = biological target: T1, Cyclooxygenase (Rattus norvegicus); assay: In vitro inhibitory activity against rat polymorphonuclear leukocyte Prostaglandin G/H synthase at 100 uM; type: protein assay
In short: (§4)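 Glycogen-elicited peritoneal PMNs from Sprague-Dawley rats were homogenized at 0 °C in 0.1 M Tris-HCl pH 8.2 with 10 μM NDGA. Compound (DMSO ≤0.1%) was preincubated 5 min at 37 °C, then 8 μM [14C]arachidonic acid with 4 mM glutathione and epinephrine was added for 10 min. TxB2 and PGF2α were measured by TLC and scintillation counting.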

[10] = biological target: T1, Cyclooxygenase (Rattus norvegicus); assay: In vitro inhibitory activity against rat polymorphonuclear leukocyte Prostaglandin G/H synthase at 30 uM; type: protein assay; in short: as §1
[11] = test system: 5-lipoxygenase (Cavia porcellus); assay: In vitro inhibitory activity against polymorphonuclear leukocyte 5-lipoxygenase using guinea pig supernatant at 10 uM
[12] = biological target: T5, Polyunsaturated fatty acid 5-lipoxygenase (Homo sapiens, UniProt P09917); assay: In vitro inhibition of polymorphonuclear leukocyte derived human 5-lipoxygenase; in short: as §3
T5 sequence (P09917 whole entry): T3 sequence (whole entry)

[13] = biological target: T6, Cyclooxygenase (Rattus norvegicus, UniProt P35355+Q63921); assay: In vitro inhibitory activity against rat polymorphonuclear leukocyte Prostaglandin G/H synthase; type: functional; in short: as §4
T6 sequence (P35355 whole entry): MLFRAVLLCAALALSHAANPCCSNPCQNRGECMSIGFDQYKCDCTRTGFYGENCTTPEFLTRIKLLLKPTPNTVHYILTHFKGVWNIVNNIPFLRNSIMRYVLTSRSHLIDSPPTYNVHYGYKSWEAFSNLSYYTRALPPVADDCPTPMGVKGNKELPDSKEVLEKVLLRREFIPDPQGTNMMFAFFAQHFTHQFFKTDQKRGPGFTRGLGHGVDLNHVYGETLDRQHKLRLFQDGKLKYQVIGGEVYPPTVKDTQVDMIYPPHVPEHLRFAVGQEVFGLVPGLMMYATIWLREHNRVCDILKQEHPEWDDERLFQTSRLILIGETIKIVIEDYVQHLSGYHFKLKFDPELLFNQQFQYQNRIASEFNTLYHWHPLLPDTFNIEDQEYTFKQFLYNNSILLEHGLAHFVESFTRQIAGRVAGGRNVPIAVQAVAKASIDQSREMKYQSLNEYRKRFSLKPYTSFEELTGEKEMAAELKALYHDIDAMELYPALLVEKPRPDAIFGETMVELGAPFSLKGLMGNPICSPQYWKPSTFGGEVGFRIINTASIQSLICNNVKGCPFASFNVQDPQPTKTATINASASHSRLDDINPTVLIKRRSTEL
T6 sequence (Q63921 whole entry): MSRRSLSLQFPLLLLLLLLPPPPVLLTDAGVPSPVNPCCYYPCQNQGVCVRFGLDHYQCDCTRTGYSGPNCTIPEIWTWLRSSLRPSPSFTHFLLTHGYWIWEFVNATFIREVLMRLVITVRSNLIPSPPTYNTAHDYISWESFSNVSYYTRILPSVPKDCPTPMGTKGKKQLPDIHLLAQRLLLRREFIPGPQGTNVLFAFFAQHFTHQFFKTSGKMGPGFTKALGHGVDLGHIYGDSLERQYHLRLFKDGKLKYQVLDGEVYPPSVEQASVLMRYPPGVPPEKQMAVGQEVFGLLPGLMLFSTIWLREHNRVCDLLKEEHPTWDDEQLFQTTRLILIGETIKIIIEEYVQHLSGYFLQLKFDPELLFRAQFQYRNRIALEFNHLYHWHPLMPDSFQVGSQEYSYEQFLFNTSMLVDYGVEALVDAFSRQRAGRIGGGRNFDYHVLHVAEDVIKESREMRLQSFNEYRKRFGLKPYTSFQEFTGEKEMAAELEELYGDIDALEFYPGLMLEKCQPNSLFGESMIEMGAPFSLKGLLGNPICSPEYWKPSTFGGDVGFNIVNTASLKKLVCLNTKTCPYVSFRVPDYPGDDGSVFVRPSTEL

[14] = biological target: T7, Polyunsaturated fatty acid 5-lipoxygenase (Rattus norvegicus, UniProt P12527); assay: In vitro inhibition of rat polymorphonuclear leukocyte 5-lipoxygenase; in short: as §2
T7 sequence (P12527 whole entry): T2 sequence (whole entry)

With `CC(c1ccccc1)N(O)C(=O)Cc1ccc(OCc2ccccc2)cc1` (centres undefined) the inhibition [1] was 38% and the Inhibition [2] was 47%.
`O=C(CCCc1ccccc1)NO` [PHENYLBUTYRYLHYDROXAMIC ACID] showed an inhibition in vivo at 200 mg/kg [3] of 11%, an inhibition [4] of 11% and an Inhibition [2] of 28%. It also gave an inhibition [5] of -8%.
`O=C(CCCc1ccccc1)NCCc1ccccc1` showed an inhibition [6] of 12%, an inhibition [7] of under 10% and an inhibition [8] of under 10%. The inhibition [9] was under 10%.
With `O=C(Cc1ccc(OCc2ccccc2)cc1)N(Cc1ccccc1)OCc1ccccc1` the inhibition [7] was under 10%, the inhibition [10] was 24% and the inhibition [8] was 22%. For the same compound, the inhibition [11] was under 10%.
For `CCCN(O)C(=O)Cc1ccc(OCc2ccccc2)cc1`, the inhibition in vivo at 200 mg/kg [3] was 0%, the pIC50 [12] was 6.80 and the Inhibition [2] was 82%. The IC50 [13] was 30000 nM and the pIC50 [14] was 7.00.
